The source made the active and inactive calls. The rule behind the calls is not given here.

The subject of experiment [1] is Jurkat. In words: Inhibition of heat shock-induced HSP70 expression in human Jurkat cells at 145 uM treated 2 hrs before beat shock challenge measured after 8 hrs by Western blotting. Format: functional, cell-based. In outline:
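Jurkat cells (low basal HSP70) got 145 μM compound or DMSO vehicle for 2 h, then a 30 min 43 °C heat shock and 8 h recovery at 37 °C. HSP70 and actin were read by Western blot. Controls were unheated cells and heated cells with no additive.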
A general note: In western blotting, separated proteins are transferred to a membrane and probed.

Experiment [2] has as its target Casein kinase II subunit alpha (Homo sapiens) (UniProt P68400). In words: Binding affinity to CK2alpha at 150 uM followed by UV irradiation for 30 mins with Wood's glass filtered medium pressure mercury arc light by SDS-PAGE based pull down assay. The method in brief: (§1)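 CK2 (17.5–70 nM) was mixed with 150 μM BioQ in 400 μL 10 mM PBS pH 7.2 with protease inhibitors, with or without 10 mM MgCl2 and 2 μM ATP. Samples were irradiated 30 min on ice (320–400 nm, peak 365 nm) or left unirradiated. Capture was on streptavidin agarose for 1 h, with washes in lysis buffer or 2% SDS Tris buffer, then boiling, SDS-PAGE and silver staining.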

The species entered for a further experiment is Homo sapiens. Kind of experiment: Binding affinity to CK2 at 150 uM after 30 mins by silver staining based pull down assay. In outline: as §1
Experiment [3] relates to Jurkat. Kind of experiment: Binding affinity to quercetin binding protein in human Jurkat cells at 150 uM followed by UV irradiation for 30 mins with Wood's glass filtered medium pressure mercury arc light after cell lysis by SDS-PAGE based pull down assay. In outline:
(§2)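 Jurkat cells were grown in RPMI with 10% FBS (about 15×10^6 cells) and treated 2 h with 150 μM BioQ in 3% aqueous DMSO. They were heat-shocked at 43 °C for 30 min, recovered 1 h at 37 °C, and UV-irradiated (320–400 nm, peak 365 nm, 30 min, 4 °C) before or after sonication lysis. Streptavidin-agarose capture ran 1 h. Beads were washed ≥3× with lysis buffer or 2% SDS Tris pH 7.4, boiled, run on 12% SDS-PAGE and silver-stained.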

In experiment [4] the test system is Jurkat. In words: Binding affinity to quercetin binding protein in human Jurkat cells at 150 uM after 30 mins followed by denaturing wash by SDS-PAGE based pull down assay in presence of heat shock. Format: cell-based.
For experiment [5], the system named is Jurkat. In words: Binding affinity to quercetin binding protein in human Jurkat cells at 150 uM followed by UV irradiation for 30 mins with Wood's glass filtered medium pressure mercury arc light before cell lysis measured after denaturing wash by SDS-PAGE based pull down assay. In outline:
as §2

For experiment [6], the target named is Heat shock protein HSP 90-alpha (Homo sapiens) (UniProt P07900). Kind of experiment: Binding affinity to HSP90AA1 in human Jurkat cells at 150 uM followed by UV irradiation for 30 mins with Wood's glass filtered medium pressure mercury arc light after cell lysis measured after denaturing wash by SDS-PAGE based pull down assay. In outline: as §2
Experiment [7] addresses Eukaryotic translation initiation factor 3 subunit F (Homo sapiens) (UniProt O00303). Kind of experiment: Binding affinity to EIF3F in human Jurkat cells at 150 uM followed by UV irradiation for 30 mins with Wood's glass filtered medium pressure mercury arc light prior to cell lysis measured after denaturing wash by SDS-PAGE based pull down assay. In outline: as §2
Experiment [8] deals with Heat shock-related 70 kDa protein 2 (Homo sapiens) (UniProt P54652). In words: Binding affinity to HSPA2 in human Jurkat cells at 150 uM followed by UV irradiation for 30 mins with Wood's glass filtered medium pressure mercury arc light prior to cell lysis measured after denaturing wash by LC-MS/MS based pull down assay. The method in brief: (§3)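 Silver-stained bands from cells irradiated before lysis were excised, destained, reduced with 10 mM DTT, alkylated with 50 mM iodoacetamide and digested with trypsin overnight. Peptides were extracted in 1% TFA/50% acetonitrile. Nano-C18 LC used a 2–50% acetonitrile gradient with 0.1% formic acid over 50 min at 260 nL/min, followed by MS/MS identification.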
Sequence of Heat shock-related 70 kDa protein 2 (Homo sapiens) (P54652 whole entry): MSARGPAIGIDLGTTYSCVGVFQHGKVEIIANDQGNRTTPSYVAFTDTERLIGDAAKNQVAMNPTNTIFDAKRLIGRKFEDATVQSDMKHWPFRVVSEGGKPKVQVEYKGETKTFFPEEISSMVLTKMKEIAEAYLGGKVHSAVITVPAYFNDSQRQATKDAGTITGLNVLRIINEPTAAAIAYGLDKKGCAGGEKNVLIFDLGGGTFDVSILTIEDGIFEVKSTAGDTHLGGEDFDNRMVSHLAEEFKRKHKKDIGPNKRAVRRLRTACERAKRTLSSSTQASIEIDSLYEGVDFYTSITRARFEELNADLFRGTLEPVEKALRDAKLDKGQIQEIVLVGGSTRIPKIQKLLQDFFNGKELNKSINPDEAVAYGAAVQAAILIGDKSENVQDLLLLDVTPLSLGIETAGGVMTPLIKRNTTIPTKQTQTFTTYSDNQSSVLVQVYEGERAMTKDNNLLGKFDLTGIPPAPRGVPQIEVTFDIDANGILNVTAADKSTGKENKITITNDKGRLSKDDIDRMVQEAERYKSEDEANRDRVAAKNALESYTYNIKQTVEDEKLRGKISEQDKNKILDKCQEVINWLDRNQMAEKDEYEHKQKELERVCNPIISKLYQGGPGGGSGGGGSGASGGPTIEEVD

In experiment [9] the target is ATP synthase F(1) complex subunit beta, mitochondrial (Homo sapiens) (UniProt P06576). Kind of experiment: Binding affinity to ATP5B in human Jurkat cells at 150 uM followed by UV irradiation for 30 mins with Wood's glass filtered medium pressure mercury arc light prior to cell lysis measured after denaturing wash by LC-MS/MS based pull down assay. The method in brief:
as §3

For experiment [10], the target named is ATP synthase F(1) complex subunit alpha, mitochondrial (Homo sapiens) (UniProt P25705). In words: Binding affinity to ATP5A1 in human Jurkat cells at 150 uM followed by UV irradiation for 30 mins with Wood's glass filtered medium pressure mercury arc light prior to cell lysis measured after denaturing wash by LC-MS/MS based pull down assay. The method in brief:
as §3

In experiment [11] the target is Eukaryotic translation initiation factor 3 subunit F (Homo sapiens) (UniProt O00303). In words: Binding affinity to EIF3F in human Jurkat cells at 150 uM followed by UV irradiation for 30 mins with Wood's glass filtered medium pressure mercury arc light prior to cell lysis measured after denaturing wash by LC-MS/MS based pull down assay. The method in brief: as §3
Sequence of Eukaryotic translation initiation factor 3 subunit F (Homo sapiens) (O00303 whole entry): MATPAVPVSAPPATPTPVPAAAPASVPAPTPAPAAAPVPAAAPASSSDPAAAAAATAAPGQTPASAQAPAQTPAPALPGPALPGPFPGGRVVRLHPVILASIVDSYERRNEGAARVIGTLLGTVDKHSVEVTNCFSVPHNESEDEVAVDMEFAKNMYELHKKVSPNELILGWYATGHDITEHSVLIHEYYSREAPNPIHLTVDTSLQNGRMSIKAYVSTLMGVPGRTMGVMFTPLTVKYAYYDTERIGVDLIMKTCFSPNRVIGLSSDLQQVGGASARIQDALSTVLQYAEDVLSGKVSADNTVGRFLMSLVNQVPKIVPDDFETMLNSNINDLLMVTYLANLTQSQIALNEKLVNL

Sequence of Casein kinase II subunit alpha (Homo sapiens) (P68400 whole entry, looked up): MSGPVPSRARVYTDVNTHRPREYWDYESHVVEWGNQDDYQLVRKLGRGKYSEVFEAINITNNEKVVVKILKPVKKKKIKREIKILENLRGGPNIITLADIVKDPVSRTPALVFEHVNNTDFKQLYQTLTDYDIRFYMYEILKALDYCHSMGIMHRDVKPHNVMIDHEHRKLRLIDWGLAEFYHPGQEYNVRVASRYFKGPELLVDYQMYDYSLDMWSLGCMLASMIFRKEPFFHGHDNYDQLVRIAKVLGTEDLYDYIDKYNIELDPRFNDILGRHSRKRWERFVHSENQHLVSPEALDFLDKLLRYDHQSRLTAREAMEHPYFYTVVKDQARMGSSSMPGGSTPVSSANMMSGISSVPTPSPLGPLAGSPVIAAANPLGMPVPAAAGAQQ
Sequence of ATP synthase F(1) complex subunit beta, mitochondrial (Homo sapiens) (P06576 whole entry, one chain of several): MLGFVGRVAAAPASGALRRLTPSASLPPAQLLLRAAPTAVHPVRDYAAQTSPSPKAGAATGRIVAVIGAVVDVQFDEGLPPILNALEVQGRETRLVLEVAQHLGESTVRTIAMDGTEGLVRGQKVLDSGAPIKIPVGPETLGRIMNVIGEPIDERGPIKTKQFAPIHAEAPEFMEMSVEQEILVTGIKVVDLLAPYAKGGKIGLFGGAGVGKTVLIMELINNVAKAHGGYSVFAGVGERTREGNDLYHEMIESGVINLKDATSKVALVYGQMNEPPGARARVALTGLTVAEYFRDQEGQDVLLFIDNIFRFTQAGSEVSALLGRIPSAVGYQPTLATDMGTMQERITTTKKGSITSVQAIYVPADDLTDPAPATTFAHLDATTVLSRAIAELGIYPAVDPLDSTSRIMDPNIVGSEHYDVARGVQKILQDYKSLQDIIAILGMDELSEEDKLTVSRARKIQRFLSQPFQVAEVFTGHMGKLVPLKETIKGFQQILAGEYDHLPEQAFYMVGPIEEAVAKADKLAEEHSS
Sequence of ATP synthase F(1) complex subunit alpha, mitochondrial (Homo sapiens) (P25705 whole entry, one chain of several): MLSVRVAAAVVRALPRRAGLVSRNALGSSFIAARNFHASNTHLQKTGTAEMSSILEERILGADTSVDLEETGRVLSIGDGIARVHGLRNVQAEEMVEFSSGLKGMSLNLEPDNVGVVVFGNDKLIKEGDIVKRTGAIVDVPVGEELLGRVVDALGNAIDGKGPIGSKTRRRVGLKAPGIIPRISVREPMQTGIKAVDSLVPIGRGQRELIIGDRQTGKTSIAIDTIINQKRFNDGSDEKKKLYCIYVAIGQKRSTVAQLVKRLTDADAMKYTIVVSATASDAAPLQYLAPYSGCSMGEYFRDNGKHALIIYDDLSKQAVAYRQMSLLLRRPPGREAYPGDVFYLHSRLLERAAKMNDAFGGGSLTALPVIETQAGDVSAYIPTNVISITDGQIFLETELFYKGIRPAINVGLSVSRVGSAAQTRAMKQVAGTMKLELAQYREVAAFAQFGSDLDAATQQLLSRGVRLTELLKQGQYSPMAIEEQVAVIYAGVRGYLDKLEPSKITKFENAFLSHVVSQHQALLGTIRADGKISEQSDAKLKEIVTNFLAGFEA

With `O=C(CCCC[C@@H]1SC[C@@H]2NC(=O)N[C@@H]21)NCCOCCOCCNC(=O)COc1cc(O)c2c(=O)c(O)c(-c3ccc(O)c(O)c3)oc2c1`, the inhibition result in the experiment with Jurkat [1] was “Active”. Besides, the outcome (in [2]; in the experiment with Jurkat [3]; with Jurkat [4]; with Jurkat [5]; in [6]; in experiment [7]) was Active. Also, the outcome in [8], in [9], in [10] and in experiment [11] was Active. In addition, the outcome in the experiment filed under Homo sapiens was inactive.

Values taken from ChEMBL document CHEMBL2062417, “Biotinylated quercetin as an intrinsic photoaffinity proteomics probe for the identification of quercetin target proteins” (Bioorg Med Chem, 2011).
